ChEMBL document CHEMBL1944596, “7,8-dichloro-1-oxo-β-carbolines as a versatile scaffold for the development of potent and selective kinase inhibitors with unusual binding modes” (J Med Chem, 2012)

What was measured:
[1] = target: BMP-2-inducible protein kinase (Homo sapiens) (UniProt Q9NSY1); assay: Binding affinity to BIKE assessed as change in thermal denaturation at 10 uM by thermal stability shift assay
Procedure, shortened: (§1)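 Each compound was screened across a kinase panel by thermal stability shift assay. The read-out was the shift in protein melting temperature (ΔTm, in °C) relative to the unliganded kinase. A ΔTm of 4.0 °C served as the hit cutoff.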

[2] = target: Glycogen synthase kinase-3 beta (Homo sapiens) (UniProt P49841); assay: Binding affinity to GSK3-beta assessed as change in thermal denaturation at 10 uM by thermal stability shift assay; procedure, shortened: as §1
[3] = target: T1, Serine/threonine-protein kinase 17B (Homo sapiens) (UniProt O94768); assay: Binding affinity to DRAK2 assessed as change in thermal denaturation at 10 uM by thermal stability shift assay; procedure, shortened: as §1
T1 sequence (whole entry): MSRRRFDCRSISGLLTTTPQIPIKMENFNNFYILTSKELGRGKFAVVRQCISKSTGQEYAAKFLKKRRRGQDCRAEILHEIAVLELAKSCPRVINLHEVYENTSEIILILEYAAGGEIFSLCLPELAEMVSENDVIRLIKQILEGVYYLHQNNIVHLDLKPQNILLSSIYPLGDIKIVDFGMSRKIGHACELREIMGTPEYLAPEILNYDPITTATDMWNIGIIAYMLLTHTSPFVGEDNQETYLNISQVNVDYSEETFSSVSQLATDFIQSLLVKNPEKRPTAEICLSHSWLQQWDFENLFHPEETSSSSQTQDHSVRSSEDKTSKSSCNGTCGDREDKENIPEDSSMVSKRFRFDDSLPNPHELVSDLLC

[4] = target: Serine/threonine-protein kinase pim-3 (Homo sapiens, UniProt Q86V86); assay: Binding affinity to PIM3 assessed as change in thermal denaturation at 10 uM by thermal stability shift assay; procedure, shortened: as §1
[5] = target: Ribosomal protein S6 kinase alpha-1 (Homo sapiens) (UniProt Q15418); assay: Binding affinity to RSK1 assessed as change in thermal denaturation at 10 uM by thermal stability shift assay
[6] = target: Death-associated protein kinase 3 (Homo sapiens) (UniProt O43293); assay: Binding affinity to N-terminus His6-tagged DAPK3 expressed in Escherichia coli BL21 (DE3) cells coexpressing pCOEX assessed as change in thermal denaturation at 10 uM by thermal stability shift assay
Procedure, shortened: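 DAPK3 was expressed in E. coli grown in TB with kanamycin and chloramphenicol at 37 °C, cooled to 25 °C, and induced with 0.5 mM IPTG. Binding was read as thermal-shift ΔTm in °C.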

[7] = target: T2, Myosin light chain kinase family member 4 (Homo sapiens) (UniProt Q86YV6); assay: Binding affinity to SGK085 assessed as change in thermal denaturation at 10 uM by thermal stability shift assay; procedure, shortened: as §1
T2 sequence (whole entry): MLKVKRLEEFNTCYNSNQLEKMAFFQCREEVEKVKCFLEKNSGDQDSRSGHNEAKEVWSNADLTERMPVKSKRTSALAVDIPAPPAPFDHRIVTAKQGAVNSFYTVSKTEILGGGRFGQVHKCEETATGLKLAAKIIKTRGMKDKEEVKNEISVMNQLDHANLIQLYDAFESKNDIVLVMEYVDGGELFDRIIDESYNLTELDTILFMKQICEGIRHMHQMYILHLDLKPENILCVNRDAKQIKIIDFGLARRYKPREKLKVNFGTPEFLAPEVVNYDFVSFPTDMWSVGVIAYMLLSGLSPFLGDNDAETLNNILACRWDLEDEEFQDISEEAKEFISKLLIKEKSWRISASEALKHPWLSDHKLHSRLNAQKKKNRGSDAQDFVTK

[8] = target: T3, Serine/threonine-protein kinase PLK4 (Homo sapiens) (UniProt O00444); assay: Binding affinity to PLK4 assessed as change in thermal denaturation at 10 uM by thermal stability shift assay; procedure, shortened: as §1
T3 sequence (whole entry): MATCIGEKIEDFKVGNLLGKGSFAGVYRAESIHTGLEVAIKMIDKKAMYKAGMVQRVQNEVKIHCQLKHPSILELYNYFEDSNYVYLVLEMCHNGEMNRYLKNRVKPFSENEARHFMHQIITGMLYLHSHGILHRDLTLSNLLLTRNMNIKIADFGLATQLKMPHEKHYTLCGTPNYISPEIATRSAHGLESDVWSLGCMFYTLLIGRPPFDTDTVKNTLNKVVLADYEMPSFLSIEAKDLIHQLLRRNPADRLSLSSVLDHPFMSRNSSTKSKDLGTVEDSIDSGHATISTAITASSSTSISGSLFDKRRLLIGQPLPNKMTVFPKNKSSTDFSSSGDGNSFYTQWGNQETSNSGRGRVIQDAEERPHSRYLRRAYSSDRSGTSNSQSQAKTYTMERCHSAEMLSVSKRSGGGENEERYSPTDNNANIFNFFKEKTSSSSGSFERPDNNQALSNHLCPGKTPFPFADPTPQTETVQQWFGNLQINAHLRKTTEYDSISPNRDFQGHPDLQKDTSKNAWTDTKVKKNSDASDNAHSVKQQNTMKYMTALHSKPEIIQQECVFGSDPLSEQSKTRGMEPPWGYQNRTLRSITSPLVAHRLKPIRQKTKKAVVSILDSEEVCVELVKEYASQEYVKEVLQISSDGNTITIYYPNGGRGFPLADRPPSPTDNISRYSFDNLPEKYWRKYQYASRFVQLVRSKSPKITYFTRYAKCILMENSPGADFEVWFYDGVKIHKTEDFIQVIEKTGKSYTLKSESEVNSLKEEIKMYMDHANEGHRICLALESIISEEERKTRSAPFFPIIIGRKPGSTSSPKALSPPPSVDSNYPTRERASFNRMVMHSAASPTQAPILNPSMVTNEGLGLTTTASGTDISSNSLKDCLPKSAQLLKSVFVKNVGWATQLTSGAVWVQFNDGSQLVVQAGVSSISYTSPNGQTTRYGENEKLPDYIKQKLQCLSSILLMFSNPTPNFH

[9] = target: Serine/threonine-protein kinase pim-1 (Homo sapiens, UniProt P11309); assay: Binding affinity to PIM1 assessed as change in thermal denaturation at 10 uM by thermal stability shift assay; procedure, shortened: as §1
Sequence of Serine/threonine-protein kinase pim-1 (P11309 whole entry, looked up): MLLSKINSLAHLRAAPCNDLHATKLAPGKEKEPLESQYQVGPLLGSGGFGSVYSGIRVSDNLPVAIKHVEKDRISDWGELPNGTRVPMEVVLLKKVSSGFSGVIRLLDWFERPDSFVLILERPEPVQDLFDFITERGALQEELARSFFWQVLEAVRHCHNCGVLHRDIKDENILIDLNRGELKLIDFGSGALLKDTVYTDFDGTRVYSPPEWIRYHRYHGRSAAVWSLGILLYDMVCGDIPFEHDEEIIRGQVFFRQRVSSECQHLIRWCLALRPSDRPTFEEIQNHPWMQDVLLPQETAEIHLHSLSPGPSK

Sequence of BMP-2-inducible protein kinase (Homo sapiens) (Q9NSY1 whole entry, looked up): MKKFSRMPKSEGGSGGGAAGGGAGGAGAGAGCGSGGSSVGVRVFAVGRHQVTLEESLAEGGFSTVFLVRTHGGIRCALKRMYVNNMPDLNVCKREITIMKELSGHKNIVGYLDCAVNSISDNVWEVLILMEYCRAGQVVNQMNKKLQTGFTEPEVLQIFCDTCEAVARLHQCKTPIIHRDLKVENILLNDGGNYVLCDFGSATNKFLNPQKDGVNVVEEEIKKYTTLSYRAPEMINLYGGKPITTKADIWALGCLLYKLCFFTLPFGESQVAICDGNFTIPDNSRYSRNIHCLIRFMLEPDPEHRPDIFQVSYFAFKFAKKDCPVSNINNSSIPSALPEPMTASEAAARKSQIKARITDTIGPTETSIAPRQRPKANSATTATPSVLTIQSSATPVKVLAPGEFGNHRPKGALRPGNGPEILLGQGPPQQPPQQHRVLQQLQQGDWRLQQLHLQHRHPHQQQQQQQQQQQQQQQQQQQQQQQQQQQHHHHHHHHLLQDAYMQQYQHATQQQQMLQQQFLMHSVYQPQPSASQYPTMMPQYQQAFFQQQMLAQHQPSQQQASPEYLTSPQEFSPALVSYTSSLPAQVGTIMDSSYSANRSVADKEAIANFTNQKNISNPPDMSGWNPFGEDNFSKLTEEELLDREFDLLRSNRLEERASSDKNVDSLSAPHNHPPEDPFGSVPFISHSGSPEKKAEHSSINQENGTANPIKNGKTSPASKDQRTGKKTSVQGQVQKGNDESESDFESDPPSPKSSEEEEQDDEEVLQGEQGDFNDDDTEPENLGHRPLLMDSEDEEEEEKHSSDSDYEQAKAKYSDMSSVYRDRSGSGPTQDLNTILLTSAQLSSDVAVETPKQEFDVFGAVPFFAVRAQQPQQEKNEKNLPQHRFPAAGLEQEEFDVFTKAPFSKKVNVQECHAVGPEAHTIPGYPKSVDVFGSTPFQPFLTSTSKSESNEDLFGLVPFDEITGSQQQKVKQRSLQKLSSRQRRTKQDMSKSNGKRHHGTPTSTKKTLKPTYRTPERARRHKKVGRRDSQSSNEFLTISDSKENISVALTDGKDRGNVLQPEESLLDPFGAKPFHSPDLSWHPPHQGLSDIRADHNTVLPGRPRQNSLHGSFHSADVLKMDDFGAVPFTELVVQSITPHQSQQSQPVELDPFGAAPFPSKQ
Sequence of Death-associated protein kinase 3 (Homo sapiens) (O43293 whole entry, looked up): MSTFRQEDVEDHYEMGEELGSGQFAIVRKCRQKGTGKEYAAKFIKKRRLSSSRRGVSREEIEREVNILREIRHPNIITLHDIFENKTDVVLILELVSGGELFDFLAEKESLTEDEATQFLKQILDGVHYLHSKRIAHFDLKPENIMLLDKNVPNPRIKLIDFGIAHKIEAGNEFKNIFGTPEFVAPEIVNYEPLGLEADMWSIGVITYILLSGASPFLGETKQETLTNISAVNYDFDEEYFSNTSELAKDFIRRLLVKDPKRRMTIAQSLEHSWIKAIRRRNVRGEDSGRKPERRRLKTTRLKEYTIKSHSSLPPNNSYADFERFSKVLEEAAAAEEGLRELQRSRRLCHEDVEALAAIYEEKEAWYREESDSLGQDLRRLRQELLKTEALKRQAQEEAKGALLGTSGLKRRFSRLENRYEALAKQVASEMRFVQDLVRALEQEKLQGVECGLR
Sequence of Ribosomal protein S6 kinase alpha-1 (Homo sapiens) (Q15418 whole entry, looked up): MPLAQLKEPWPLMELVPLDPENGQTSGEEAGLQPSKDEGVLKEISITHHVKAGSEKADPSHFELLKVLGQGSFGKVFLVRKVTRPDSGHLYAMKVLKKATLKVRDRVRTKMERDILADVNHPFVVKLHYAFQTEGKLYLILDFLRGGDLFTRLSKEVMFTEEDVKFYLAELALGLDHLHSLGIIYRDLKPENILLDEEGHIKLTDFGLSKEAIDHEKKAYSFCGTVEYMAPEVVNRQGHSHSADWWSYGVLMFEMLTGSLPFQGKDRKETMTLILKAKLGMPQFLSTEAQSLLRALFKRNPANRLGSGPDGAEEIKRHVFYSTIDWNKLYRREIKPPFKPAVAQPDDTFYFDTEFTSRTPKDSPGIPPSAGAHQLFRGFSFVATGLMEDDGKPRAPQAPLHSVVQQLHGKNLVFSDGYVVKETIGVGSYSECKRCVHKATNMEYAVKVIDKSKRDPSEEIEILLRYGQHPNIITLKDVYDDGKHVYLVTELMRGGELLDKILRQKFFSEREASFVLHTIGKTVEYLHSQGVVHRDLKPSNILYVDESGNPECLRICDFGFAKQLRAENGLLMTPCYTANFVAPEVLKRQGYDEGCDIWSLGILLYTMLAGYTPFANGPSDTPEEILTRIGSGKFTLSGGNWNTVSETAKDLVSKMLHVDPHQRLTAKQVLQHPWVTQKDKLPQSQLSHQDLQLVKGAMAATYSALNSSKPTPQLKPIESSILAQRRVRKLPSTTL
Sequence of Glycogen synthase kinase-3 beta (Homo sapiens) (P49841 whole entry, looked up): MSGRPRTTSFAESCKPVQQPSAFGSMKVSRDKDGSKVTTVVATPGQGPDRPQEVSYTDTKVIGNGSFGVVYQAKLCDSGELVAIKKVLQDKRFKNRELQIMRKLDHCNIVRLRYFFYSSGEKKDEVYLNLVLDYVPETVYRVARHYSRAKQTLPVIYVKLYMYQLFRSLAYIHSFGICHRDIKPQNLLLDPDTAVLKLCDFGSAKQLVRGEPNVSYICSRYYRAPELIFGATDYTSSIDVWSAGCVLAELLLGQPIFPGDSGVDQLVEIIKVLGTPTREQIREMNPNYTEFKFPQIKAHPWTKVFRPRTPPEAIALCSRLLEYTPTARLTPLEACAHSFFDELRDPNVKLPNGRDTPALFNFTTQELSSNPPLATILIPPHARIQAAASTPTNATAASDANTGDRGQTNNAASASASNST

ΔTm [1]	ΔTm [2]	ΔTm [3]	ΔTm [4]	ΔTm [5]	ΔTm [7]	ΔTm [8]	ΔTm [9]	SMILES	ΔTm [6]
0.8 °C	2.2 °C	1.2 °C	7.2 °C	0.5 °C	1.5 °C	3.3 °C	7.7 °C	CN1CCC2(CC1)NC(=O)c1c(c3ccc(Cl)c(Cl)c3n1C)C2C#N (racemic)	6.3 °C
1.2 °C	2 °C	2.9 °C	3.4 °C	0.5 °C	0.4 °C	4.6 °C	3.3 °C	CCC1(CC)NC(=O)c2c(c3ccc(Cl)c(Cl)c3n2C)C1C#N (centres undefined)	2.4 °C
1.1 °C	1.8 °C	0.3 °C	1.3 °C	0.4 °C	1.7 °C	0.9 °C	0.9 °C	Cn1c2c(c3ccccc31)C(C#N)C(C)(C)NC2=O (centres undefined)	0.6 °C
0.4 °C	0.2 °C	1.6 °C	0.7 °C	0.7 °C	0.6 °C	1 °C	1.1 °C	CC(=O)NCC1c2c(n(C)c3c(Cl)c(Cl)ccc23)C(=O)NC1(C)C (racemic)	0.8 °C
2.8 °C	5.6 °C	4.8 °C	6.2 °C	1.8 °C	2 °C	5.1 °C	5.7 °C	Cn1c2c(c3ccc(Cl)c(Cl)c31)C(C#N)C(C)(C)NC2=O (centres undefined)	3.4 °C
5.3 °C	4.6 °C	2.2 °C	2.3 °C	1.7 °C	5.5 °C	1.5 °C	1.6 °C	Cn1c2c(Cl)c(Cl)ccc2c2cn[nH]c(=O)c21	4 °C
0 °C	-0.2 °C	0 °C	0.6 °C	0 °C	0 °C	0.1 °C	0.8 °C	Cn1c2c(c3ccc(Cl)c(Cl)c31)C(C#N)C1(CCN(C(=O)OC(C)(C)C)CC1)NC2=O (racemic)	-0.2 °C
8.2 °C	1.4 °C	3.6 °C	3.6 °C	4.6 °C	6.4 °C	1.7 °C	4 °C	Cn1c2c(Cl)c(Cl)ccc2c2cc[nH]c(=O)c21	3.4 °C
1.2 °C	4.7 °C	2.1 °C	4 °C	1.4 °C	3.1 °C	1.7 °C	3.5 °C	CC1(C)NC(=O)c2[nH]c3c(Cl)c(Cl)ccc3c2C1C#N (centres undefined)	2 °C
5.2 °C	2.9 °C	3 °C	3.6 °C	3.1 °C	2.9 °C	2 °C	4 °C	Cn1c2c(Cl)c(Cl)ccc2c2cc(N)[nH]c(=O)c21	2.6 °C
-0.5 °C	1.5 °C	1.1 °C	7.1 °C	0 °C	0 °C	3.2 °C	7.4 °C	CCN1CCC2(CC1)NC(=O)c1c(c3ccc(Cl)c(Cl)c3n1C)C2C#N (racemic)	4.6 °C
2.3 °C	3.4 °C	1.7 °C	4.7 °C	0.6 °C	0.5 °C	2.7 °C	4.8 °C	Cn1c2c(c3ccc(Cl)c(Cl)c31)C(C#N)C1(CCOCC1)NC2=O (centres undefined)	3.1 °C
1.3 °C	2.5 °C	2.6 °C	3.8 °C	0.5 °C	0.1 °C	2.5 °C	3.8 °C	Cn1c2c(c3ccc(Cl)c(Cl)c31)C(C#N)C1(CCCC1)NC2=O (centres undefined)	1.5 °C
1.7 °C	0.6 °C	6.4 °C	3.7 °C	0.4 °C	0.2 °C	2.7 °C	3.6 °C	Cn1c2c(c3ccc(Cl)c(Cl)c31)C(CN)C(C)(C)NC2=O (racemic)	3.6 °C
1.1 °C	2.6 °C	2.3 °C	4.9 °C	0.4 °C	1.2 °C	1.3 °C	4.9 °C	N#CC1c2c([nH]c3c(Cl)c(Cl)ccc23)C(=O)NC12CCCCC2 (racemic)	3.4 °C

SMILES	ΔTm [1]	ΔTm [2]	ΔTm [3]	ΔTm [4]	ΔTm [5]	ΔTm [7]	ΔTm [8]	ΔTm [9]	ΔTm [6]
Cn1c2c(c3ccc(Cl)c(Cl)c31)C(C#N)C1(CCNCC1)NC2=O (racemic)	1 °C	3.9 °C	3.4 °C	9.6 °C	1 °C	3.5 °C	6.8 °C	10.7 °C	10.6 °C
